Experimental data reported in PMC9414273 (Clinical Cancer Research, 2021).
Where two headings read alike, the source gives them in different places.

Tests used:
[1] = system: patients with pancreatic cancer; conditions: patients with treatment-naïve advanced pancreatic cancer; cited from earlier work
[2] = system: patients with advanced cancer; experiment: Safety and tolerability: treatment-emergent adverse events; format: in vivo, human
In short: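 Patients aged 18 or over with ECOG 0–1 got oral test compound twice daily, 2w/2w or 3w/1w per 28-day cycle, in a 3+3 escalation. Each dose level had at least 3 DLT-evaluable patients. AEs graded by CTCAE v4.03, and investigators judged relation to treatment. AE frequency and percentage given per arm for all patients dosed.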

T-cell proliferation = conditions: preclinical; cited from earlier work
[3] = cited from earlier work; for NOAEL daily AUC threshold for cardiotoxicity: established preclinically in rats and dogs
[4] = system: patients with grade 4 glioma; experiment: Antitumor activity; format: in vivo, human
In short: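 Patients with grade 4 glioma (IDH1/2-mutant or IDH wild-type) got oral test compound twice daily in 28-day cycles: dose escalation on 2w/2w or 3w/1w, expansion at 50 mg 2w/2w. RANO response by CT or MRI at baseline and days 22–28 of every other cycle until confirmed progression or withdrawal. CR/PR confirmed and reported as frequency. PFS and OS by Kaplan–Meier.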

[5] = system: 4T1-luciferase–positive preclinical tumor models of triple-negative breast cancer; conditions: in vitro and in vivo; cited from earlier work
[6] = Plasma pharmacokinetics of LY3200882; format: in vivo, human
In short: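 Oral test compound twice daily on 2w/2w or 3w/1w schedules, 5–50 mg. Plasma measured by validated LC-MS/MS. Cmax, tmax, AUC, CL/F and V/F estimated noncompartmentally. Dose proportionality tested by a power model on log-transformed Cmax and AUC with dose as fixed effect. Steady state and accumulation inferred from t1/2.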

[7] = system: patients with advanced or metastatic cancers; experiment: Antitumor activity; format: in vivo, human; conditions: for median PFS: advanced cancers
[8] = Any grade, Japanese cohort (N = 9)
[9] = Any grade, grade 4 glioma expansion, RP2D 2w/2w (N = 40)
[10] = Any grade, schedule A 2w/2w escalation (N = 30)
[11] = Any grade, schedule B 3w/1w escalation (N = 32)
[12] = Grade ≥3, Japanese cohort (N = 9)
[13] = Grade ≥3, grade 4 glioma expansion, RP2D 2w/2w (N = 40)
[14] = Grade ≥3, schedule A 2w/2w escalation (N = 30)
[15] = Grade ≥3, schedule B 3w/1w escalation (N = 32)
[16] = grade 4 glioma expansion, RP2D 2w/2w (N = 40)
[17] = single patient, IDH WT grade 4 glioma, monotherapy 50 mg twice a day 2w/2w
[18] = of a total of 139 patients, LY3200882-based therapies
[19] = schedule A 2w/2w escalation (N = 30)
[20] = schedule B 3w/1w escalation (N = 32)

FOLFIRINOX
ORR [1]: 31.6%

CC(C)(O)c1cc(Nc2cc(Oc3cn(C4CC4)nc3C3CCOCC3)ccn2)ccn1 [LY3200882]
Dose-limiting toxicities ([2]; 2w/2w and 3w/1w schedules): not observed
Recommended phase II dose (RP2D) ([2]; 2w/2w schedule): 50 mg twice a day
Recommended phase II dose (RP2D) ([2]; 3w/1w schedule): 35 mg twice a day
ALT increased (study treatment-related AE) [2, 8]: 1 (11) n (%)
Anemia (study treatment-related AE) [2, 8]: 1 (11) n (%)
Fatigue (study treatment-related AE) [2, 8]: 0 (0) n (%)
Nausea (study treatment-related AE) [2, 8]: 1 (11) n (%)
Subjects with ≥1 TEAE related to study treatment [2, 8]: 3 (33) n (%)
ALT increased (study treatment-related AE) [2, 9]: 0 (0) n (%)
Anemia (study treatment-related AE) [2, 9]: 0 (0) n (%)
Fatigue (study treatment-related AE) [2, 9]: 4 (10) n (%)
Nausea (study treatment-related AE) [2, 9]: 0 (0) n (%)
Subjects with ≥1 TEAE related to study treatment [2, 9]: 10 (25) n (%)
ALT increased (study treatment-related AE) [2, 10]: 0 (0) n (%)
Anemia (study treatment-related AE) [2, 10]: 1 (3) n (%)
Fatigue (study treatment-related AE) [2, 10]: 0 (0) n (%)
Nausea (study treatment-related AE) [2, 10]: 1 (3) n (%)
Subjects with ≥1 TEAE related to study treatment [2, 10]: 10 (33) n (%)
ALT increased (study treatment-related AE) [2, 11]: 2 (6) n (%)
Anemia (study treatment-related AE) [2, 11]: 1 (3) n (%)
Fatigue (study treatment-related AE) [2, 11]: 1 (3) n (%)
Nausea (study treatment-related AE) [2, 11]: 1 (3) n (%)
Subjects with ≥1 TEAE related to study treatment [2, 11]: 10 (31) n (%)
ALT increased (study treatment-related AE) [2, 12]: 0 (0) n (%)
Anemia (study treatment-related AE) [2, 12]: 0 (0) n (%)
Fatigue (study treatment-related AE) [2, 12]: 0 (0) n (%)
Nausea (study treatment-related AE) [2, 12]: 0 (0) n (%)
Subjects with ≥1 TEAE related to study treatment [2, 12]: 0 (0) n (%)
ALT increased (study treatment-related AE) [2, 13]: 0 (0) n (%)
Anemia (study treatment-related AE) [2, 13]: 0 (0) n (%)
Fatigue (study treatment-related AE) [2, 13]: 0 (0) n (%)
Nausea (study treatment-related AE) [2, 13]: 0 (0) n (%)
Subjects with ≥1 TEAE related to study treatment [2, 13]: 0 (0) n (%)
ALT increased (study treatment-related AE) [2, 14]: 0 (0) n (%)
Anemia (study treatment-related AE) [2, 14]: 0 (0) n (%)
Fatigue (study treatment-related AE) [2, 14]: 0 (0) n (%)
Nausea (study treatment-related AE) [2, 14]: 0 (0) n (%)
Subjects with ≥1 TEAE related to study treatment [2, 14]: 0 (0) n (%)
ALT increased (study treatment-related AE) [2, 15]: 0 (0) n (%)
Anemia (study treatment-related AE) [2, 15]: 0 (0) n (%)
Fatigue (study treatment-related AE) [2, 15]: 0 (0) n (%)
Nausea (study treatment-related AE) [2, 15]: 0 (0) n (%)
Subjects with ≥1 TEAE related to study treatment [2, 15]: 0 (0) n (%)
Cardiovascular AEs ([2]; LY3200882 as monotherapy): no cardiovascular AEs were observed
Deaths related to study treatment ([2]; overall): none
Patients with SAEs related to study drug ([2]; overall, 3 patients, only in combination expansion arms): 2.2%
Patients with at least 1 serious AE (SAE) ([2]; overall, 24 patients): 17.3%
Deaths reported in the study ([2]; overall, 63 deaths): 45.3%
Patients with TEAEs that were study-treatment (LY3200882) related ([2]; overall, all arms, 55 patients): 39.6%
Patients who experienced ≥1 TEAE ([2]; overall, all arms, 130 of 139 treated patients): 93.5%
Immunomodulatory effects (T-cell proliferation): induction of T-cell proliferation
NOAEL daily AUC threshold for cardiotoxicity ([3]; 2w/2w schedule): 3.4 mg X h/L
NOAEL daily AUC threshold for cardiotoxicity ([3]; 3w/1w schedule): 1.56 mg X h/L
NOAEL for cardiotoxicity (AUC) ([3]; nonclinical toxicology studies): 3.4 mg X hours/L
Duration of response (RANO PR) ([4]; dose escalation, 1 patient IDH 1–mutant grade 4 glioma, 3w/1w schedule): 3.9 months
Duration of response (RANO PR) ([4]; dose escalation, 1 patient IDH WT grade 4 glioma, 2w/2w schedule): 19 months
Duration of response (RANO PR) ([4]; dose-expansion arm, 1 patient IDH WT grade 4 glioma, 50 mg twice a day 2w/2w): 5.6 months
median OS ([4]; dose-expansion arm, 15 patients with recurrent IDH mutant grade 4 glioma, 95% CI 7.3–NE): 10.6 months
median OS ([4]; dose-expansion arm, 25 patients with IDH WT grade 4 glioma, 95% CI 4.6–9.7): 8.2 months
median PFS ([4]; dose-expansion arm, IDH mutant, 95% CI 1.3–1.8): 1.7 months
Best overall response: CR [4, 16]: 0 (0) n (%)
Best overall response: Nonevaluable [4, 16]: 7 (18) n (%)
Best overall response: PR [4, 16]: 1 (3) n (%)
Best overall response: Progressive disease [4, 16]: 26 (65) n (%)
Best overall response: SD [4, 16]: 6 (15) n (%)
DCR (CR/PR/SD) [4, 16]: 7 (18) n (%)
ORR (CR/PR) [4, 16]: 1 (3) n (%)
Time remained on trial [4, 17]: 30.4 months
Tumor reduction by RANO assessment [4, 17]: 94%
Effect on tumors in 4T1 models [5]: durable tumor regression
PK profile linearity ([6]; 5- to 50-mg dose range): linear with dose and time
Doses after which steady state would be achieved ([6]; based on the short t1/2): 2 doses
Time at which peak concentration was reached after administration ([6]; oral, patients): 2 h
mean CL/F ([6]; oral, patients): 57.3 L/h
mean V/F ([6]; oral, patients): 559 L
Accumulation ratio ([6]; steady state, twice a day, based on the short t1/2): 1.4 fold
Effect on its own metabolism ([6]; suggested by PK constant over time): neither an inhibitor nor an inducer of its own metabolism
median OS ([7]; 35 mg twice a day 3w/1w (8 patients), 95% CI 2.6–NE): 4.0 months
median OS ([7]; 50 mg twice a day 2w/2w (17 patients), 95% CI 1.2–11.4): 6.1 months
Best overall response: CR ([7]; Japanese cohort (N = 9)): 0 (0) n (%)
Best overall response: Nonevaluable ([7]; Japanese cohort (N = 9)): 1 (11) n (%)
Best overall response: PR ([7]; Japanese cohort (N = 9)): 0 (0) n (%)
Best overall response: Progressive disease ([7]; Japanese cohort (N = 9)): 8 (89) n (%)
Best overall response: SD ([7]; Japanese cohort (N = 9)): 0 (0) n (%)
DCR (CR/PR/SD) ([7]; Japanese cohort (N = 9)): 0 (0) n (%)
ORR (CR/PR) ([7]; Japanese cohort (N = 9)): 0 (0) n (%)
median PFS ([7]; 35 mg twice a day 3w/1w (n = 8), 95% CI 0.8–2.6): 1.7 months
median PFS ([7]; 50 mg twice a day 2w/2w (n = 17), 95% CI 0.9–2.0): 1.8 months
Patients who achieved radiologic CR/PR [7, 18]: 11 patients
Patients who had SD [7, 18]: 28 patients
DCR ([7]; overall study population): 28.1%
Best overall response: CR [7, 19]: 0 (0) n (%)
Best overall response: Nonevaluable [7, 19]: 8 (27) n (%)
Best overall response: PR [7, 19]: 1 (3) n (%)
Best overall response: Progressive disease [7, 19]: 15 (50) n (%)
Best overall response: SD [7, 19]: 6 (20) n (%)
DCR (CR/PR/SD) [7, 19]: 7 (23) n (%)
ORR (CR/PR) [7, 19]: 1 (3) n (%)
Best overall response: CR [7, 20]: 0 (0) n (%)
Best overall response: Nonevaluable [7, 20]: 4 (13) n (%)
Best overall response: PR [7, 20]: 1 (3) n (%)
Best overall response: Progressive disease [7, 20]: 20 (63) n (%)
Best overall response: SD [7, 20]: 7 (22) n (%)
DCR (CR/PR/SD) [7, 20]: 8 (25) n (%)
ORR (CR/PR) [7, 20]: 1 (3) n (%)
